Laboratory results as given in ChEMBL document CHEMBL1138561, “Synthesis of novel N-protected hydrophobic phenylalanines and their application in potential antibacterials” (2009).
≈ marks a conversion by molar mass, not a printed value.

Experiments:
Enterococcus faecalis = test: Antibacterial activity against vancomycin-sensitive Enterococcus faecalis; format: functional
In short: (§1)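 Broth microdilution in Mueller–Hinton medium, with the inoculum a 1/10 dilution of seed culture. Peptoids were dissolved in 50% MeOH/H2O to 1 mg/mL, added to the top row and serially diluted down the plate. Plates were incubated at 37 °C with shaking at 100 rpm for 18 h, with two peptoids per plate.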

Staphylococcus aureus = test: Antibacterial activity against Staphylococcus aureus ATCC 6538 after 18 hrs; format: functional; settings: ATCC 6538, 18 h; in short: as §1

Row | Compound | MIC (Enterococcus faecalis) [µg/mL] | MIC (Staphylococcus aureus) [µg/mL]
1 | C=CC[C@H](NC(=O)[C@H](CCCCN)NC(=O)[C@H](Cc1ccc(-c2c3ccccc3cc3ccccc23)cc1)NC(C)=O)C(=O)OC.Cl | > 125 | 31.3
2 | CN[C@H](CC(C)C)C(=O)N[C@H]1C(=O)N[C@@H](CC(N)=O)C(=O)N[C@H]2C(=O)N[C@H]3C(=O)N[C@H](C(=O)N[C@H](C(=O)O)c4cc(O)cc(O)c4-c4cc3ccc4O)[C@H](O)c3ccc(c(Cl)c3)Oc3cc2cc(c3O[C@@H]2O[C@H](CO)[C@@H](O)[C@H](O)[C@H]2O[C@H]2C[C@](C)(N)[C@H](O)[C@H](C)O2)Oc2ccc(cc2Cl)[C@H]1O [VANCOMYCIN] |  | 1.95 (≈ 1.35 µM)
3 | C=CC[C@H](NC(=O)[C@@H](CCCNC(=N)N)NC(=O)[C@H](CCCCN)NC(=O)[C@H](Cc1ccc(-c2c3ccccc3cc3ccccc23)cc1)NC(C)=O)C(=O)OCc1ccccc1.Cl.Cl | > 125 | 15.6
4 | C=CC[C@H](NC(=O)[C@H](CCCCN)NC(=O)[C@H](Cc1ccc(-c2cc3ccccc3c3ccccc23)cc1)NC(C)=O)C(=O)OC.Cl | > 125 | 15.6
5 | C=CC[C@H](NC(=O)[C@@H](CCCNC(=N)N)NC(=O)[C@H](CCCCN)NC(=O)[C@H](Cc1ccc(-c2cc3ccccc3c3ccccc23)cc1)NC(C)=O)C(=O)OCc1ccccc1.Cl.Cl | > 125 | 7.8
6 | C=CCOc1ccc(C[C@H](NC(C)=O)C(=O)N[C@@H](CCCCN)C(=O)N[C@H](CCCNC(=N)N)C(=O)N[C@@H](CC=C)C(=O)OCc2ccccc2)cc1.Cl.Cl | > 125 | > 125
